ChEMBL document CHEMBL4725413, “Quinoline-Pyrazole Scaffold as a Novel Ligand of Galectin-3 and Suppressor of TREM2 Signaling” (ACS Med Chem Lett, 2020)

Legend:
[1] = biological target: T1, Galectin-3 (Homo sapiens, UniProt P17931); assay: Binding affinity to recombinant human galectin 3 assessed as dissociation constant by SPR assay
Summary of the method: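 SPR with galectin-3 for Kd estimation. TREM2 was also run by SPR as a counter-target.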

[2] = test system: BV-2; assay: Antiinflammatory activity in mouse BV-2 cells assessed as reduction in Abeta-induced IL-8 release incubated for 12 hrs by ELISA; assay type: functional, cell-based; conditions: dose microM 2.5-10, time 12.0 hrs
Summary of the method: (§1)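 BV2 microglia co-treated with Aβ fibrils (10 μM) for 12 h, with or without a range of test-compound concentrations. TNFα, IL12 and IL8 were quantified in culture medium. Values are relative to untreated control. Mean ± SD, n = 3.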

[3] = test system: BV-2; assay: Antiinflammatory activity in mouse BV-2 cells assessed as reduction in Abeta-induced TNFalpha release incubated for 12 hrs by ELISA; assay type: functional, cell-based; conditions: dose microM 2.5-10, time 12.0 hrs; summary of the method: as §1
[4] = test system: BV-2; assay: Antiinflammatory activity in mouse BV-2 cells assessed as reduction in Abeta-induced TNFalpha release at 10 uM incubated for 12 hrs by ELISA relative to control; assay type: functional; summary of the method: as §1
[5] = biological target: T1, Galectin-3; assay: Binding affinity to recombinant human galectin 3 assessed as dissociation constant by fluorescent anisotropy assay
Summary of the method: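 Fluorescence anisotropy. Increasing galectin concentrations were titrated against a fixed concentration of small molecule until anisotropy reached a maximum (saturation), and Kd was derived from this.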

[6] = test system: BV-2; assay: Antiinflammatory activity in mouse BV-2 cells assessed as reduction in Abeta-induced IL-12 release incubated for 12 hrs by ELISA; assay type: functional, cell-based; conditions: dose microM 2.5-10, time 12.0 hrs; summary of the method: as §1
[7] = biological target: Galectin-1 (Homo sapiens, UniProt P09382); assay: Binding affinity to recombinant human galectin 1 assessed as dissociation constant by fluorescent anisotropy assay
[8] = species: Homo sapiens; assay: Inhibition of recombinant human galectin-3/recombinant human TREM2 interaction assessed as reduction in TR-FRET signal at 10 uM incubated for 3 hrs by TR-FRET assay relative to control
Summary of the method: (§2)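 TR-FRET using Eu cryptate-labelled galectin-3 (donor) and Alexa Fluor 647-labelled TREM2 (acceptor). Disruption of binding lowers the TR-FRET ratio. Single-point screening was at 10 μM, with hits defined as >5 SD below the mean signal. Dose-response runs gave IC50.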

[9] = Inhibition of recombinant human galectin-3/recombinant human TREM2 interaction assessed as reduction in TR-FRET signal incubated for 3 hrs by TR-FRET assay; summary of the method: as §2
[10] = test system: BV-2; assay: Antiinflammatory activity in mouse BV-2 cells assessed as reduction in Abeta-induced IL-12 release at 10 uM incubated for 12 hrs by ELISA relative to control; assay type: functional; summary of the method: as §1
[11] = biological target: T1, Galectin-3; assay: Inhibition of galectin 3 in mouse BWZ cells transfected with TREM2 and DAP12 assessed as reduction in lacZ activity incubated for 24 hrs by lacZ reporter gene based beta-galactosidase assay; assay type: cell-based; conditions: dose microM 2.5-10, time 24.0 hrs
Summary of the method: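 TREM2-DAP12 reporter assay in BWZ thymoma cells transfected with TREM2 and DAP12. Galectin-3 (5 μM) was the stimulant, co-incubated with a range of compound concentrations. NFAT-driven LacZ β-galactosidase activity was the read-out. Controls were unstimulated cells and galectin-stimulated cells without compound, plus untransfected BWZ cells. Mean ± SD, n = 3.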

T1 sequence (P17931 whole entry): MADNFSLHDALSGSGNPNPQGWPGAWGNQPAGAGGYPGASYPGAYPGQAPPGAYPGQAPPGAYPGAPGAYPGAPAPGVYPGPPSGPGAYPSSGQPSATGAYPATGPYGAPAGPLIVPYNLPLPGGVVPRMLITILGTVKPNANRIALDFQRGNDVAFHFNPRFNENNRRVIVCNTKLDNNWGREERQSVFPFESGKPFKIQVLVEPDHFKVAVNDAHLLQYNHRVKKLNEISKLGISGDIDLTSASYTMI
Chain of Galectin-1 (P09382 whole entry): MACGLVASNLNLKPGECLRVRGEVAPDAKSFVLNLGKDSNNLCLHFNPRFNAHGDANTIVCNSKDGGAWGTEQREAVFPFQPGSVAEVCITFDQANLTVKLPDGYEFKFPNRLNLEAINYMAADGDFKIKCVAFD

For `Cn1cc(-c2ccncc2)c(-c2ccc(OCc3ccc4ccccc4n3)cc2)n1` [MARDEPODECT], which Kd [1] is on record?
Its Kd is 290 nM.

And the inhibition [2]?
The inhibition was “Dose-dependent effect”.

What about the inhibition [3] of the same compound?
Its inhibition is “Dose-dependent effect”.

And the inhibition at 10 µM [4]?
Its inhibition at 10 µM is 50%.

What about the Kd [5] of the same compound?
Its Kd is 150 nM.

What about the inhibition [6] of the same compound?
Its inhibition is “Dose-dependent effect”.

And the Kd [7]?
Its Kd is > 500000 nM.

And the inhibition [8]?
Its inhibition is > 95%.

What about the IC50 [9] of the same compound?
Its IC50 is 91 nM.

And the inhibition at 10 µM [10]?
The inhibition at 10 µM was 40%.

And the inhibition [11]?
The inhibition was “Dose-dependent effect”.
